Experiment [1] is filed under the species Homo sapiens. Briefly: In vitro cytotoxic activity against human colon adenocarcinoma (HT-29). It counts as functional. The essentials: (§1)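 HT29 cells were seeded at 2.5 × 10^4 cells/mL of medium and drug solutions were added. Exposure lasted 144 h. IC50 is the drug concentration inhibiting cell growth by 50%. Assays were run in triplicate.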
Experiment [2] relates to HCT-116. The experiment in a line: Percent growth of colon HCT116 cell line at compound concentration 10e-6 was determined. It counts as functional, Homo sapiens. The method, boiled down: (§2)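 Cells in the NCI panel were exposed for 48 h to 10^-8, 10^-6 and 10^-4 or 10^-5 M drug. Growth is given as percent of untreated control (100%). Negative values are the percent of cells killed relative to the initial cell number.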

Experiment [3] deals with MCF7. Briefly: Percent growth of breast MCF-7 cell line at compound concentration 10e-8 was determined. It counts as functional, Homo sapiens. The method, boiled down: as §2
Experiment [4] deals with HCT-116. The experiment in a line: Percent growth of colon HCT116 cell line at compound concentration 10e-4 was determined. It counts as functional, Homo sapiens. The method, boiled down:
as §2

The test system of experiment [5] is MCF7. Briefly: Percent growth of breast MCF-7 cell line at compound concentration 10e-6 was determined. It counts as functional, Homo sapiens. The method, boiled down: as §2
The test system of experiment [6] is RPMI-8226. The experiment in a line: Percent growth of leukemia RPMI-8226 cell line at compound concentration 10e-6 was determined. It counts as functional, Homo sapiens. The essentials:
as §2

In experiment [7] the test system is NCI-H460. The experiment in a line: Percent growth of lung-NSC NCI-H460 cell line at compound concentration 10e-8 was determined. It counts as functional, Homo sapiens. The method, boiled down: as §2
Experiment [8] has as its system LOX IMVI. Briefly: Percent growth of melanoma LOX IMVI cell line at compound concentration 10e-8 was determined. It counts as functional, Homo sapiens. The essentials: as §2
Experiment [9] has as its system SNB-19. Briefly: Percent growth of CNS SNB-19 cell line at compound concentration 10e-4 was determined. It counts as functional, Homo sapiens. The method, boiled down: as §2
Experiment [10] has as its system RPMI-8226. Briefly: Percent growth of leukemia RPMI-8226 cell line at compound concentration 10e-4 was determined. It counts as functional, Homo sapiens. The essentials: as §2
Experiment [11] deals with OVCAR-4. Briefly: Percent growth of ovarian OVCAR-4 cell line at compound concentration 10e-8 was determined. It counts as functional, Homo sapiens. The method, boiled down:
as §2

For experiment [12], the system named is MCF7. The experiment in a line: Percent growth of breast MCF-7 cell line at compound concentration 10e-4 was determined. It counts as functional, Homo sapiens. The method, boiled down:
as §2

The subject of experiment [13] is DU-145. The experiment in a line: Percent growth of prostate DU-145 cell line at compound concentration 10e-6 was determined. It counts as functional, Homo sapiens. The method, boiled down:
as §2

Experiment [14] deals with 786-0. The experiment in a line: Percent growth of renal 786-0 cell line at compound concentration 10e-4 was determined. It counts as functional, Homo sapiens. The method, boiled down:
as §2

The test system of experiment [15] is LOX IMVI. The experiment in a line: Percent growth of melanoma LOX IMVI cell line at compound concentration 10e-6 was determined. It counts as functional, Homo sapiens. The method, boiled down:
as §2

Experiment [16] has as its system DU-145. Briefly: Percent growth of prostate DU-145 cell line at compound concentration 10e-4 was determined. It counts as functional, Homo sapiens. The essentials: as §2
Experiment [17] relates to 786-0. Briefly: Percent growth of renal 786-0 cell line at compound concentration 10e-6 was determined. It counts as functional, Homo sapiens. The essentials:
as §2

Experiment [18] relates to SNB-19. Briefly: Percent growth of CNS SNB-19 cell line at compound concentration 10e-6 was determined. It counts as functional, Homo sapiens. The essentials: as §2
Experiment [19] has as its system DU-145. The experiment in a line: Percent growth of prostate DU-145 cell line at compound concentration 10e-8 was determined. It counts as functional, Homo sapiens. The essentials:
as §2

For experiment [20], the system named is 786-0. Briefly: Percent growth of renal 786-0 cell line at compound concentration 10e-8 was determined. It counts as functional, Homo sapiens. The method, boiled down: as §2
Experiment [21] relates to SNB-19. Briefly: Percent growth of CNS SNB-19 cell line at compound concentration 10e-8 was determined. It counts as functional, Homo sapiens. The essentials: as §2
Experiment [22] deals with OVCAR-4. Briefly: Percent growth of ovarian OVCAR-4 cell line at compound concentration 10e-4 was determined. It counts as functional, Homo sapiens. The method, boiled down: as §2
The test system of experiment [23] is LOX IMVI. Briefly: Percent growth of melanoma LOX IMVI cell line at compound concentration 10e-4 was determined. It counts as functional, Homo sapiens. The method, boiled down: as §2
For experiment [24], the species on record is Homo sapiens. The experiment in a line: In vitro cytotoxic activity against human colon adenocarcinoma (HT-29). It counts as functional. The method, boiled down: as §1
Experiment [25] has as its system RPMI-8226. The experiment in a line: Percent growth of leukemia RPMI-8226 cell line at compound concentration 10e-8 was determined. It counts as functional, Homo sapiens. The essentials: as §2
Experiment [26] concerns HCT-116. Briefly: Percent growth of colon HCT116 cell line at compound concentration 10e-8 was determined. It counts as functional, Homo sapiens. The essentials: as §2
Experiment [27] relates to NCI-H460. The experiment in a line: Percent growth of lung-NSC NCI-H460 cell line at compound concentration 10e-6 was determined. It counts as functional, Homo sapiens. The method, boiled down: as §2
For experiment [28], the system named is NCI-H460. Briefly: Percent growth of lung-NSC NCI-H460 cell line at compound concentration 10e-4 was determined. It counts as functional, Homo sapiens. The method, boiled down: as §2
For experiment [29], the system named is OVCAR-4. Briefly: Percent growth of ovarian OVCAR-4 cell line at compound concentration 10e-6 was determined. It counts as functional, Homo sapiens. The essentials:
as §2

pIC50: −log10 of the molar value.

The term pIC50 denotes the IC50 on a negative log10 scale, so that one unit is a factor of ten.

Regarding `COc1ccc2nc3c(C(=O)NCCN(C)C)ccc(NCCN(C)C)c3c(O)c2c1`, the pIC50 in the experiment filed under Homo sapiens [1] was 6.30.
Take `COc1ccc2nc3c(C(=O)NCCCN(C)CCCNC(=O)c4ccc(NCCN(C)C)c5c(O)c6cc(OC)ccc6nc45)ccc(NCCN(C)C)c3c(O)c2c1`: the Growth in the experiment with HCT-116 [2] is recorded as -23%; with MCF7 [3], 18%; in the experiment with HCT-116 [4] it was -97%; in the experiment with MCF7 [5] it was 0%; in the experiment on RPMI-8226 [6], -36%; with NCI-H460 [7], 9%. In addition, the Growth is on record as 31% in the experiment on LOX IMVI [8]; -85% in the experiment on SNB-19 [9]; -44% with RPMI-8226 [10]; 38% with OVCAR-4 [11]; -85% in the experiment on MCF7 [12]; -25% with DU-145 [13]. For the same compound, the Growth in the experiment with 786-0 [14] is on record as -98%; with LOX IMVI [15] it was -2%; in the experiment with DU-145 [16] it was -77%; with 786-0 [17] it was 1%; in the experiment with SNB-19 [18], 3%; in the experiment with DU-145 [19], 25%. Moreover, the Growth is reported as 28% in the experiment on 786-0 [20]; 38% in the experiment with SNB-19 [21]; -96% in the experiment on OVCAR-4 [22]; -73% in the experiment with LOX IMVI [23]; 4% in the experiment with RPMI-8226 [25]; 17% with HCT-116 [26]. The Growth is on record as -10% in the experiment on NCI-H460 [27], -90% with NCI-H460 [28] and -21% in the experiment with OVCAR-4 [29]. The compound further showed a pIC50 in the experiment filed under Homo sapiens [24] of 8.70.

For the origin of these results see ChEMBL document CHEMBL1144932, “Design, synthesis, and biological properties of new bis(acridine-4-carboxamides) as anticancer agents” (J Med Chem, 2003).
